Test [1] deals with A549. The test is described as follows: Cell cycle arrest in human A549 cells assessed as accumulation at S phase at 100 uM after 18 hrs by propidium iodide staining-based FACS flow cytometric analysis (reference value: 17.8%). It counts as functional.
Test [2] has as its system A549. The test is described as follows: Cytotoxicity against human A549 cells assessed as cell death at 100 uM after 18 hrs by propidium iodide staining-based FACS flow cytometric analysis. Format: functional. A general note: A flow cytometer gives signals particle by particle.
The subject of test [3] is MCF7. The test is described as follows: Effect on alpha-tubulin acetylation in human MCF7 cells at 50 uM after 6 to 18 hrs by Western blotting analysis. It counts as functional, cell-based. In short, it runs like this:
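MCF-7 cells seeded 24 h ahead, treated for 6 or 18 h, then lysed in M-PER. Lysates run on SDS-PAGE, transferred to nitrocellulose and probed with mouse monoclonal anti-acetylated α-tubulin and anti-total α-tubulin. Detection with peroxidase anti-mouse secondary and ECL Plus.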
In general terms: Immunoblotting shows a protein as a band on a membrane.

Test [4] has as its system MCF7. Description: Cell cycle arrest in human MCF7 cells assessed as accumulation at G1 phase at 100 uM after 18 hrs by propidium iodide staining-based FACS flow cytometric analysis (reference value: 67.6%). Format: functional.
Test [5] has as its system A549. The test is described as follows: Cell cycle arrest in human A549 cells assessed as accumulation at G2 phase at 100 uM after 18 hrs by propidium iodide staining-based FACS flow cytometric analysis (reference value: 19.4%). Format: functional.
The target in test [6] is T1, NAD-dependent protein deacetylase sirtuin-1 (Homo sapiens) (UniProt Q96EB6).
T1 sequence (whole entry): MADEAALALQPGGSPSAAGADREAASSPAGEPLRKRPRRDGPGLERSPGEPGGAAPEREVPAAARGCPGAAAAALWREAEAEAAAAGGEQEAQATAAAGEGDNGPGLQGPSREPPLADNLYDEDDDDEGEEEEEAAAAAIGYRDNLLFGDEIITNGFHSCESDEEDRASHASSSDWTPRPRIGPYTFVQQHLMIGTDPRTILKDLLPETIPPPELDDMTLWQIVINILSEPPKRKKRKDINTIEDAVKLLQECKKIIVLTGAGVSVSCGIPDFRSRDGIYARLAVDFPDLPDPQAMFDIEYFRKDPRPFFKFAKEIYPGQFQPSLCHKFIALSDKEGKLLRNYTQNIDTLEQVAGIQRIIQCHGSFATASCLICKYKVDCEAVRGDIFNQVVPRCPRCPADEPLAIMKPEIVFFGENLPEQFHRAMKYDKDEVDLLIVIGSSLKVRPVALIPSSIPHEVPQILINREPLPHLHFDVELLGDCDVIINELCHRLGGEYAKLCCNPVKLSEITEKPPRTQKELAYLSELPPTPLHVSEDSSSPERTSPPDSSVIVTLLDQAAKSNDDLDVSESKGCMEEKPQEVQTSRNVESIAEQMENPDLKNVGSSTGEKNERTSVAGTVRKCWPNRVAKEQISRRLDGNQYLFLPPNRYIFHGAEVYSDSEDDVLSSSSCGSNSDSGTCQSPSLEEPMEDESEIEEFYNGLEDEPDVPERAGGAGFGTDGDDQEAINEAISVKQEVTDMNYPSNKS
Description: Inhibition of SIRT1 in etoposide-induced human MCF7 cells assessed as increase in p53 acetylation at Lys382 at 50 uM after 5 hrs by Western blotting analysis. It counts as cell-based. In short, it runs like this:
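MCF-7 cells seeded 24 h ahead, then given 50 μM compound and 100 μM etoposide together for 5 h before harvest. Acetylated p53 detected by Western blot; run once per compound.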

For test [7], the system named is A549. Description: Growth inhibition of human A549 cells at >= 50 uM after 48 hrs by sulforhodamine B assay. Format: functional, cell-based.
Test [8] relates to MCF7. Description: Cell cycle arrest in human MCF7 cells assessed as accumulation at S phase at 100 uM after 18 hrs by propidium iodide staining-based FACS flow cytometric analysis (reference value: 12.6%). It counts as functional.

Here are results for one molecule from ChEMBL document CHEMBL2417552, “Screen of pseudopeptidic inhibitors of human sirtuins 1-3: two lead compounds with antiproliferative effects in cancer cells” (J Med Chem, 2013).

The structures appear in SMILES notation. The source made the active and inactive calls. No cut-off for these calls is given here.

Turning to `COc1ccc(C(=O)CNC(=O)[C@H](CCCCNC(C)=S)NC(=O)OCc2ccccc2)cc1`, the Activity is recorded as 7.7% in the test on A549 [1], 80.5% in the test on MCF7 [4], 9.4% in the test with A549 [5] and 5.8% with MCF7 [8]. Also, the result with A549 [2] and in the test on MCF7 [3] was inactive. Also, in test [6], the inhibition result was “Active”. Further, in the test with A549 [7], the “growth inhibition (GI)” value is “Active”.
